Laboratory results published in ChEMBL document CHEMBL1149911, “Design and synthesis of peripherally restricted transient receptor potential vanilloid 1 (TRPV1) antagonists” (J Med Chem, 2008).

Assays:
[1] = Ratio of drug level in brain to plasma in Sprague-Dawley rat at 5 mg/kg, iv; type: ADME, organism-based; parameters: dose 5 mg/kg, route intravenous
In short: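 Male Sprague-Dawley rats received a single iv dose of 5 mg/kg as a solution in DMSO (n = 3). Plasma and nonperfused whole brain were collected 30 min after dosing. Total compound concentration was measured by HPLC and expressed as a brain-to-plasma ratio.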

[2] = molecular target: T1, Transient receptor potential cation channel subfamily V member 1 (Rattus norvegicus, UniProt O35433); experiment: Antagonist activity at rat TRPV1 expressed in CHO cells assessed as inhibition of capsaicin-induced calcium influx; type: functional, cell-based
T1 sequence (O35433 whole entry): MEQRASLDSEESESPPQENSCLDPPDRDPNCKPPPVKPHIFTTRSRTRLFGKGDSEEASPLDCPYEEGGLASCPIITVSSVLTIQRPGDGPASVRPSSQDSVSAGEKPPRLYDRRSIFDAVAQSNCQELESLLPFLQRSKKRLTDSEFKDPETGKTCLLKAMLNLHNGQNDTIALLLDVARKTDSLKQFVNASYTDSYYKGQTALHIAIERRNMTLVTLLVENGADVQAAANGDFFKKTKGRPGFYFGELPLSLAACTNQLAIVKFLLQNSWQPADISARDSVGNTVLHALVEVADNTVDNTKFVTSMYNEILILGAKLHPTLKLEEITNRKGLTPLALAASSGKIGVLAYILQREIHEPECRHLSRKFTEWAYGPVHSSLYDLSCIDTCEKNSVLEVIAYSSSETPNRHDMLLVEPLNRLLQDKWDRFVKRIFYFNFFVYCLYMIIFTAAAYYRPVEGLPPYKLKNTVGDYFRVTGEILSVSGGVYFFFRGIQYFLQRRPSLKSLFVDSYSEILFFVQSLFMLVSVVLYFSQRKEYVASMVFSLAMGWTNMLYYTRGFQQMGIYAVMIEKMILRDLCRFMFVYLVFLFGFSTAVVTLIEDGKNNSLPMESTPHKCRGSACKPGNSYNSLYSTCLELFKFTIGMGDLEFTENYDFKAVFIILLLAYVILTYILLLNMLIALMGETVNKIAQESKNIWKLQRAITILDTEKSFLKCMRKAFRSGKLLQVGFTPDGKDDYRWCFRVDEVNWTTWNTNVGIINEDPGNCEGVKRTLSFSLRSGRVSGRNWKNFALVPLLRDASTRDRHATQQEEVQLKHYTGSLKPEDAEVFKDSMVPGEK
In short: (§1)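 CHO cells stably expressing rat TRPV1. Uptake of 45Ca2+ was triggered by capsaicin (500 nM) or by acid (pH 5), and test compounds were run over a concentration range. IC50 values are the mean ± SEM of at least two experiments, with triplicate wells at each concentration.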

[3] = molecular target: T1, Transient receptor potential cation channel subfamily V member 1; experiment: Antagonist activity at rat TRPV1 expressed in CHO cells assessed as inhibition of pH 5 acid-induced calcium influx; type: functional, cell-based; in short: as §1
Rattus norvegicus [4] = experiment: Toxicity assessed as increase in body core temperature in Sprague-Dawley rat at 10 mg/kg, po by radiotelemetry relative to control; type: organism-based; parameters: dose 10 mg/kg, route oral; conditions: in vivo
Rattus norvegicus [5] = experiment: Inhibition of capsaicin-induced flinching in Sprague-Dawley rat at 10 mg/kg, po administered 1 hr before capsaicin challenge; type: functional
In short: (§2)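 Rats received the test compound orally, then capsaicin. In vivo on-target activity was scored as percent inhibition of the capsaicin-evoked flinching response.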

Blood [6] = experiment: Drug level in blood of Sprague-Dawley rat telemetry model at 10 mg/kg, po; type: ADME, organism-based; parameters: dose 10 mg/kg, route oral; conditions: in vivo
[7] = Drug level in blood of Sprague-Dawley rat with capsaicin-induced flinching at 10 mg/kg, po administered 1 hr before capsaicin challenge; type: ADME, organism-based; parameters: dose 10 mg/kg, route oral; conditions: read-out: Drug uptake
Rattus norvegicus [8] = experiment: Toxicity assessed as increase in body temperature in Sprague-Dawley rat at 0.1 to 3 mg/kg, po after 60 mins; type: organism-based; parameters: dose 0.1-3 mg/kg, route oral; conditions: in vivo, 1 h
In short: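 Rodents were dosed orally at 0.1–3 mg/kg. Body temperature was recorded 60 min after drug administration and compared across doses.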

Rattus norvegicus [9] = experiment: Inhibition of capsaicin-induced flinching in po dosed rat; type: functional, organism-based; in short: as §2
[10] = molecular target: T2, Transient receptor potential cation channel subfamily V member 1 (Homo sapiens, UniProt Q8NER1); experiment: Antagonist activity at human TRPV1 assessed as inhibition of low pH-induced calcium influx; type: functional
T2 sequence (Q8NER1 whole entry): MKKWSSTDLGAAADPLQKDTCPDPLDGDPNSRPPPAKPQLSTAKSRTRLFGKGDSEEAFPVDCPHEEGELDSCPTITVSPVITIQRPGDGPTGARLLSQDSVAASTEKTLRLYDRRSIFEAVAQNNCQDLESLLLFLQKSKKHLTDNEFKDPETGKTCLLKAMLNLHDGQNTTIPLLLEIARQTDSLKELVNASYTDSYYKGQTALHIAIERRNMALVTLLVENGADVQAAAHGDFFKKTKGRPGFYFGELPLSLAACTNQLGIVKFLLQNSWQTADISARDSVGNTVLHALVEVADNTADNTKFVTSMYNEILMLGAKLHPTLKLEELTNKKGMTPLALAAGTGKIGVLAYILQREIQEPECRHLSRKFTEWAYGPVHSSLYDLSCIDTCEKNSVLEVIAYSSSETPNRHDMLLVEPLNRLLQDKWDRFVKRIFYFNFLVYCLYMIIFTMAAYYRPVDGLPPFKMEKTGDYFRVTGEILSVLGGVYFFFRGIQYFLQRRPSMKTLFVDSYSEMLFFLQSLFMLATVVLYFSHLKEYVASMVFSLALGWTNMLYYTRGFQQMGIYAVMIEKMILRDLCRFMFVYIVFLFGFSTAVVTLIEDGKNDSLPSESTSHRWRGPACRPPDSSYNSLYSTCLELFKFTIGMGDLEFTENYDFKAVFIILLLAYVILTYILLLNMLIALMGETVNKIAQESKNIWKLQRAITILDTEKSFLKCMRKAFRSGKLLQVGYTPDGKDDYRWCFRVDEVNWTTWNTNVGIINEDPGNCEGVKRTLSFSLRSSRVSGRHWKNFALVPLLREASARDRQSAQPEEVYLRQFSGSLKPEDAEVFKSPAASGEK

[11] = molecular target: T2, Transient receptor potential cation channel subfamily V member 1; experiment: Antagonist activity at human TRPV1 assessed as inhibition of capsaicin-induced calcium influx; type: functional
[12] = Drug level in blood of Sprague-Dawley rat with capsaicin-induced flinching at 3 mg/kg, po administered 1 hr before capsaicin challenge; type: ADME, organism-based; parameters: dose 3 mg/kg, route oral; conditions: read-out: Drug uptake
Rattus norvegicus [13] = experiment: Inhibition of capsaicin-induced flinching in Sprague-Dawley rat at 3 mg/kg, po administered 1 hr before capsaicin challenge; type: functional; in short: as §2
Blood [14] = experiment: Drug level in blood of Sprague-Dawley rat telemetry model at 1 mg/kg, po; type: ADME, organism-based; parameters: dose 1 mg/kg, route oral; conditions: in vivo
Rattus norvegicus [15] = experiment: Inhibition of capsaicin-induced flinching in Sprague-Dawley rat at 1 mg/kg, po administered 1 hr before capsaicin challenge; type: functional; in short: as §2
Rattus norvegicus [16] = experiment: Toxicity assessed as increase in body core temperature in Sprague-Dawley rat at 1 mg/kg, po by radiotelemetry relative to control; type: organism-based; parameters: dose 1 mg/kg, route oral; conditions: in vivo
Rattus norvegicus [17] = experiment: Inhibition of capsaicin-induced flinching in Sprague-Dawley rat at 0.3 mg/kg, po administered 1 hr before capsaicin challenge; type: functional; in short: as §2
[18] = Drug level in blood of Sprague-Dawley rat with capsaicin-induced flinching at 0.3 mg/kg, po administered 1 hr before capsaicin challenge; type: ADME, organism-based; parameters: dose 0.3 mg/kg, route oral; conditions: read-out: Drug uptake
Blood [19] = experiment: Drug level in blood of Sprague-Dawley rat telemetry model at 3 mg/kg, po; type: ADME, organism-based; parameters: dose 3 mg/kg, route oral; conditions: in vivo
Rattus norvegicus [20] = experiment: Toxicity assessed as increase in body core temperature in Sprague-Dawley rat at 3 mg/kg, po by radiotelemetry relative to control; type: organism-based; parameters: dose 3 mg/kg, route oral; conditions: in vivo
[21] = Drug level in blood of Sprague-Dawley rat with capsaicin-induced flinching at 1 mg/kg, po administered 1 hr before capsaicin challenge; type: ADME, organism-based; parameters: dose 1 mg/kg, route oral; conditions: read-out: Drug uptake

Row | Compound | Kp [1] | IC50 [2] [nM] | IC50 [3] [nM] | also measured
1 | CC(=O)Nc1nc2c(Oc3cc(-c4ccc(C(F)(F)F)cc4N)ncn3)cccc2s1 | 0.93 | 15.9 | 3.6 | –
2 | CC(=O)Nc1nc2c(Oc3cc(-c4ccc(C(F)(F)F)cc4)nc(N)n3)cccc2s1 | 0.44 | – | – | –
3 | Nc1nc(Oc2cccc3[nH]c(=O)c(N)nc23)cc(-c2ccc(C(F)(F)F)cc2)n1 | 0.07 | 3.7 | 2.6 | –
4 | COC[C@@H](C)Nc1nc(Oc2cccc3[nH]c(=O)c(N)nc23)cc(-c2ccc(C(F)(F)F)cc2)n1 | 0.15 | 0.3 | 0.3 | –
5 | Nc1nc(Oc2cccc3[nH]c(=O)c(N)nc23)cc(-c2ccc(C(F)(F)F)cc2N)n1 | 0.04 | 34.5 | 61.9 | –
6 | COC[C@H](C)Nc1nc(Oc2cccc3[nH]c(=O)c(N)nc23)cc(-c2ccc(C(F)(F)F)cc2N)n1 | 0.07 | 3.8 | 2.7 | Activity (Rattus norvegicus [4]): 1.2 °C; inhibition in vivo at 10 mg/kg (Rattus norvegicus [5]): 95%; Drug uptake (Blood [6]): 289.24 ng/mL; concentration at 1 h [7]: 342 ng/mL
7 | CC(=O)Nc1nc2c(Oc3cc(-c4ccc(C(F)(F)F)cc4)ncn3)cccc2s1 [AMG-517] | – | – | – | Activity (Rattus norvegicus [8]): Active; EC50 (Rattus norvegicus [9]): 0.33 mg/kg; IC50 [10]: 0.6 nM; IC50 [11]: 0.8 nM
8 | COC[C@H](C)Nc1nc(Oc2cccc3[nH]c(=O)c(N)nc23)cc(-c2ccc(C(F)(F)F)cc2)n1 | 0.19 | 0.8 | 1 | –
9 | Nc1nc2c(Oc3cc(-c4ccc(C(F)(F)F)cc4)ncn3)cccc2[nH]c1=O | 0.4 | – | – | –
10 | Nc1nc2c(Oc3cc(-c4ccc(C(F)(F)F)cc4NC(=O)c4ccccn4)ncn3)cccc2[nH]c1=O | 0.21 | 0.7 | 0.7 | –
11 | CC(=O)Nc1nc2c(Oc3cc(-c4ccc(C(F)(F)F)cc4NC(=O)NC(C)(C)C)ncn3)cccc2s1 | 0.19 | 2.4 | 6 | –
12 | Nc1cc(C(F)(F)F)ccc1-c1cc(Oc2cccc3[nH]c(=O)c(N)nc23)ncn1 | 0.23 | 1.5 | 3.9 | –
13 | COCCNc1nc(Oc2cccc3[nH]c(=O)c(N)nc23)cc(-c2ccc(C(F)(F)F)cc2N)n1 | 0.1 | 4.3 | 5.9 | inhibition in vivo at 10 mg/kg (Rattus norvegicus [5]): 71%; concentration at 1 h [7]: 298 ng/mL
14 | CC(Nc1nc(Oc2cccc3[nH]c(=O)c(N)nc23)cc(-c2ccc(C(F)(F)F)cc2)n1)c1ccccn1 (configuration not stated) | 0.04 | 2.8 | 5.7 | Activity (Rattus norvegicus [4]): 0.5 °C; inhibition in vivo at 10 mg/kg (Rattus norvegicus [5]): 94%; Drug uptake (Blood [6]): 241.9 ng/mL; concentration at 1 h [7]: 267 ng/mL
15 | Nc1nc2c(Oc3cc(-c4ccc(C(F)(F)F)nc4N[C@@H]4CCOC4)ncn3)cccc2[nH]c1=O | 0.09 | 1.1 | 0.8 | concentration at 1 h [12]: 32.8 ng/mL; inhibition in vivo at 3 mg/kg (Rattus norvegicus [13]): 30%
16 | COC[C@H](C)Nc1nc(Oc2cccc3[nH]c(=O)c(N)nc23)cc(-c2ccc(C(F)(F)F)nc2N)n1 | 0.04 | 4.4 | 6.4 | inhibition in vivo at 10 mg/kg (Rattus norvegicus [5]): 23%; concentration at 1 h [7]: 5.48 ng/mL
17 | Nc1nc2c(Oc3cc(-c4ccc(C(F)(F)F)cc4NC(=O)c4ccncc4)ncn3)cccc2[nH]c1=O | 0.07 | 3.3 | 2.1 | inhibition in vivo at 10 mg/kg (Rattus norvegicus [5]): 50%; concentration at 1 h [7]: 0.82 ng/mL
18 | COCCNc1nc(Oc2cccc3[nH]c(=O)c(N)nc23)cc(-c2ccc(C(F)(F)F)cc2)n1 | 0.05 | 0.6 | 0.8 | Drug uptake (Blood [14]): 100.29 ng/mL; inhibition in vivo at 1 mg/kg (Rattus norvegicus [15]): 100%; Activity (Rattus norvegicus [16]): 0.7 °C; inhibition in vivo at 0.3 mg/kg (Rattus norvegicus [17]): 93%; concentration at 1 h [18]: 24.9 ng/mL
19 | CC(C)(C)NC(=O)Nc1cc(C(F)(F)F)ccc1-c1cc(Oc2cccc3[nH]c(=O)c(N)nc23)ncn1 | 0.04 | 4.1 | 5.2 | inhibition in vivo at 10 mg/kg (Rattus norvegicus [5]): 43%; concentration at 1 h [7]: 196 ng/mL
20 | CC(O)CCNc1nc(Oc2cccc3[nH]c(=O)c(N)nc23)cc(-c2ccc(C(F)(F)F)cc2)n1 (configuration not stated) | 0.03 | 16.1 | 8.7 | inhibition in vivo at 10 mg/kg (Rattus norvegicus [5]): 72%; concentration at 1 h [7]: 494 ng/mL
21 | Nc1nc(C(F)(F)F)ccc1-c1cc(Oc2cccc3[nH]c(=O)c(N)nc23)ncn1 | 0.11 | 0.8 | 2.7 | Activity (Rattus norvegicus [4]): 1.1 °C; Drug uptake (Blood [6]): 1129.62 ng/mL; concentration at 1 h [12]: 252 ng/mL; inhibition in vivo at 3 mg/kg (Rattus norvegicus [13]): 100%
22 | COCCNc1nc(C(F)(F)F)ccc1-c1cc(Oc2cccc3[nH]c(=O)c(N)nc23)ncn1 | 0.04 | 0.7 | 1.3 | Drug uptake (Blood [19]): 25.35 ng/mL; inhibition in vivo at 1 mg/kg (Rattus norvegicus [15]): 100%; Activity (Rattus norvegicus [20]): 0.6 °C; concentration at 1 h [21]: 19 ng/mL
23 | Nc1nc2c(Oc3cc(-c4ccc(C(F)(F)F)nc4NCCN4CCOCC4)ncn3)cccc2[nH]c1=O | 0.04 | 2.2 | 18.8 | concentration at 1 h [12]: 67.1 ng/mL; inhibition in vivo at 3 mg/kg (Rattus norvegicus [13]): 60%
24 | CC(C)CN1CCCCC1CNc1nc(C(F)(F)F)ccc1-c1cc(Oc2cccc3[nH]c(=O)c(N)nc23)ncn1 (configuration not stated) | 0.25 | 0.9 | 1.7 | –
25 | CC(C)(C)CN1CCCCC1CNc1nc(Oc2cccc3[nH]c(=O)c(N)nc23)cc(-c2ccc(C(F)(F)F)cc2)n1 (configuration not stated) | 0.24 | 2 | 2.1 | –
